How the values were obtained:
[1] = molecular target: T1, M-phase inducer phosphatase 1 (Homo sapiens, UniProt P30304); assay: (§1) Inhibitory activity tested against cell division cycle 25A (assay using fluorescein diphosphate (FDP) as substrate)
T1 sequence (P30304 whole entry): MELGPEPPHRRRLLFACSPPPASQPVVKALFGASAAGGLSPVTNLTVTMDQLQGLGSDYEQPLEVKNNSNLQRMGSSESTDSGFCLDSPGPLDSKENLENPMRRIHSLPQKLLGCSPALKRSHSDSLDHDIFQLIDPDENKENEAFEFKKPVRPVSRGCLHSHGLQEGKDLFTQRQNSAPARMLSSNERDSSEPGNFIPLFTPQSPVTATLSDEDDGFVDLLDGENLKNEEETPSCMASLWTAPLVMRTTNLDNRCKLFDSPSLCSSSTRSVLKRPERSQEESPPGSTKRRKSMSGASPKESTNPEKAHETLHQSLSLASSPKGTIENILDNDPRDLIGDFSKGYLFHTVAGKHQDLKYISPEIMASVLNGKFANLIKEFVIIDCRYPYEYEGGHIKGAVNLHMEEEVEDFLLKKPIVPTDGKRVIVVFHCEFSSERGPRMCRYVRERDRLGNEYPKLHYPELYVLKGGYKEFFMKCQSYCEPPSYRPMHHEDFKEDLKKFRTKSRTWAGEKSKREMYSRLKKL
Method in brief: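 Recombinant human GST-Cdc25A fusion protein, each batch calibrated so that FDP was dephosphorylated linearly over 20 min. Fluorescein diphosphate was the substrate. Reactions ran 15 min at 25 °C in the dark and were stopped with sodium orthovanadate. IC50 came from at least two independent runs, each in triplicate.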

[2] = molecular target: T2, M-phase inducer phosphatase 1 (Homo sapiens) (UniProt P30304); assay: as §1; details: concentration not given here
T2 sequence (whole entry): T1 sequence (P30304 whole entry)
Method in brief: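 Recombinant human GST-Cdc25A fusion protein, each batch calibrated so that FDP was dephosphorylated linearly over 20 min. Fluorescein diphosphate was the substrate. Reactions ran 15 min at 25 °C in the dark and were stopped with sodium orthovanadate. Fluorescein monophosphate was read at 485 nm excitation and 530 nm emission. IC50 came from at least two independent runs, each in triplicate.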

786-0 [3] = assay: Growth inhibitory activity was determined against 786-0 cancer cell line of renal cancer; type: functional; details: Homo sapiens
Method in brief: (§2)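 NCI 60 human tumour cell line screen run at the National Cancer Institute. Cell growth and viability read with the protein stain sulforhodamine B, which binds basic amino acids of cells left attached after washing. […] MG MID is the mean GI50 calculated over all panels.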

A549 = assay: Growth inhibitory activity was determined against A549/ATCC cancer cell line of non-small cell lung cancer; type: functional, Homo sapiens; details: Homo sapiens, A549; method in brief: as §2
COLO 205 = assay: Growth inhibitory activity was determined against COLO 205 cancer cell line colon cancer; type: functional, Homo sapiens; details: Homo sapiens, COLO 205; method in brief: as §2
HT-29 = assay: Growth inhibitory activity was determined against HT-29 cancer cell line colon cancer; type: functional, Homo sapiens; details: Homo sapiens, HT-29; method in brief: as §2
LOX IMVI = assay: Growth inhibitory activity was determined against LOX IMVI cancer cell line of melanoma; type: functional, Homo sapiens; details: Homo sapiens, LOX IMVI; method in brief: as §2
NCI-H23 = assay: Growth inhibitory activity was determined against NCI-H23 cancer cell line of non-small cell lung cancer; type: functional, Homo sapiens; details: Homo sapiens, NCI-H23; method in brief: as §2
NCI-H522 = assay: Growth inhibitory activity was determined against NCI-H522 cancer cell line of non-small cell lung cancer; type: functional; details: Homo sapiens; method in brief: as §2
NCI/ADR-RES = assay: Growth inhibitory activity was determined against NCI/ADR-RES cancer cell line of Breast cancer; type: functional, Homo sapiens; details: Homo sapiens, NCI/ADR-RES; method in brief: as §2
OVCAR-8 = assay: Growth inhibitory activity was determined against OVCAR-8 cancer cell line of Ovarian cancer; type: functional; details: Homo sapiens; method in brief: as §2
SN12C [4] = assay: Growth inhibitory activity was determined against SN12C cancer cell line of renal cancer; type: functional; details: Homo sapiens; method in brief: as §2
SF-539 = assay: Growth inhibitory activity was determined against SF-539 cancer cell line of CNS cancer; type: functional; details: Homo sapiens; method in brief: as §2
SF-268 = assay: Growth inhibitory activity was determined against SF-268 cancer cell line of CNS cancer; type: functional; details: Homo sapiens; method in brief: as §2
SK-MEL-5 = assay: Growth inhibitory activity was determined against SK-MEL-5 cancer cell line of melanoma; type: functional, Homo sapiens; details: Homo sapiens, SK-MEL-5; method in brief: as §2
UO-31 [5] = assay: Growth inhibitory activity was determined against UO-31 cancer cell line of renal cancer; type: functional; details: Homo sapiens; method in brief: as §2
U-251 = assay: Growth inhibitory activity was determined against U-251 cancer cell line of CNS cancer; type: functional; details: Homo sapiens; method in brief: as §2
PC-3 = assay: Growth inhibitory activity was determined against PC-3 cancer cell line of Prostate cancer; type: functional; details: Homo sapiens; method in brief: as §2
T47D = assay: Growth inhibitory activity was determined against T-47D cancer cell line of Breast cancer; type: functional, Homo sapiens; details: Homo sapiens, T47D; method in brief: as §2
OVCAR-3 = assay: Growth inhibitory activity was determined against OVCAR-3 cancer cell line of Ovarian cancer; type: functional; details: Homo sapiens; method in brief: as §2
BT-549 (Homo sapiens) = assay: Growth inhibitory activity was determined against BT-549 cancer cell line of Breast cancer; details: Homo sapiens, BT-549
786-0 [6] = assay: Growth inhibitory activity was determined against 786-0 cancer cell line of Renal cancer; type: functional; details: Homo sapiens; method in brief: as §2
HCC 2998 = assay: Growth inhibitory activity was determined against HCC2998 cancer cell line colon cancer; type: functional, Homo sapiens; details: Homo sapiens, HCC 2998; method in brief: as §2
SN12C [7] = assay: Growth inhibitory activity was determined against SN12C cancer cell line of Renal cancer; type: functional; details: Homo sapiens; method in brief: as §2
UO-31 [8] = assay: Growth inhibitory activity was determined against UO-31 cancer cell line of Renal cancer; type: functional; details: Homo sapiens; method in brief: as §2

C/C(=C/C/C=C\C#N)[C@H]1CC[C@]2(C)[C@@H](C(C)CCCC(C)C)CC[C@H]2[C@@H]1CC(=O)O (some centres not stated)
IC50 [1]: 36.3 µM

CC(C)CCC[C@@H](C)[C@H]1CC[C@H]2[C@@H]3CC[C@H]4CC(NCCCC(=O)O)CC[C@]4(C)[C@H]3CC[C@]12C (some centres not stated)
inhibition [2]: 16%

COC(CC#N)CC[C@@]1(C)OC(=O)C[C@H]2[C@@H]3CC[C@H]([C@H](C)CCCC(C)C)[C@@]3(C)CC[C@@H]21 (some centres not stated)
IC50 [1]: 10.5 µM

CC(C)CCC[C@@H](C)[C@H]1CC[C@H]2[C@@H]3CC(=O)N4C(=O)C=CCC[C@]4(C)[C@H]3CC[C@]12C
GI50 (786-0 [3]): 1440 nM
GI50 (A549): 4.27 µM
GI50 (COLO 205): 4.76 µM
GI50 (HT-29): 2.63 µM
GI50 (LOX IMVI): 840 nM
GI50 (NCI-H23): 4.85 µM
GI50 (NCI-H522): 6.1 µM
GI50 (NCI/ADR-RES): 6.05 µM
GI50 (OVCAR-8): 1.97 µM
GI50 (SN12C [4]): 3.46 µM
GI50 (SF-539): 4.46 µM
GI50 (SF-268): > 25 µM
GI50 (SK-MEL-5): 4.37 µM
GI50 (UO-31 [5]): 2950 nM
GI50 (U-251): 3.46 µM
GI50 (PC-3): 4.22 µM
GI50 (T47D): 4.09 µM
GI50 (OVCAR-3): 4 µM
GI50 (BT-549 (Homo sapiens)): 5.07 µM

CCOC(=O)C(C)SC(=S)O[C@H]1CC[C@@]2(C)[C@@H](CC[C@@H]3[C@@H]2CC[C@]2(C)[C@@H]([C@H](C)CCCC(C)C)CC[C@@H]32)C1 (some centres not stated)
IC50 [1]: > 100 µM

CC(C)CCC[C@@H](C)[C@H]1CC[C@H]2[C@@H]3CC(=O)O[C@@](C)(CC/C=C\C#N)[C@H]3CC[C@]12C
IC50 [1]: > 50 µM

CC(C)CCCC(C)[C@H]1CC[C@H]2[C@H](CC(=O)O)[C@@H](C(C)CCCCC#N)CC[C@]12C (stereo in doubt; 21)
GI50 (786-0 [6]): 8.45 µM
GI50 (A549): 5.09 µM
GI50 (COLO 205): 5.29 µM
IC50 [1]: 2.2 µM
GI50 (HT-29): 4.69 µM
GI50 (HCC 2998): 5.36 µM
GI50 (LOX IMVI): 4860 nM
GI50 (NCI-H23): 5.27 µM
GI50 (NCI-H522): > 25 µM
GI50 (NCI/ADR-RES): 5.34 µM
GI50 (OVCAR-8): 4.88 µM
GI50 (SN12C [7]): 6.05 µM
GI50 (SF-539): 10.8 µM
GI50 (SF-268): > 25 µM
GI50 (SK-MEL-5): 7.04 µM
GI50 (UO-31 [8]): 9.97 µM
GI50 (PC-3): 7.15 µM
GI50 (T47D): 6.69 µM
GI50 (OVCAR-3): 5.25 µM
GI50 (BT-549 (Homo sapiens)): 5.16 µM

C/C(=C/CCCC#N)[C@H]1CC[C@]2(C)[C@@H](C(C)CCCC(C)C)CC[C@H]2[C@@H]1CC(=O)O (some centres not stated)
IC50 [1]: 2.4 µM

CCOC(=O)CSC(=S)O[C@H]1CC[C@@]2(C)[C@@H](CC[C@@H]3[C@@H]2CC[C@]2(C)[C@@H]([C@H](C)CCCC(C)C)CC[C@@H]32)C1
IC50 [1]: > 100 µM

CC(C)CCC[C@@H](C)[C@H]1CC[C@H]2[C@@H]3CC[C@H]4C[C@@H](OCC(=O)O)CC[C@]4(C)[C@H]3CC[C@]12C
IC50 [1]: 0.7 µM

CC(=O)OC1CC[C@](C)([C@H]2CC[C@]3(C)[C@@H]([C@H](C)CCCC(C)C)CC[C@H]3[C@@H]2CC(=O)O)C(=O)C1 (some centres not stated)
IC50 [1]: 9.3 µM

CC(C)CCC[C@@H](C)[C@H]1CC[C@H]2[C@@H]3CC[C@H]4C[C@@H](OC(=O)Nc5ccccc5)CC[C@]4(C)[C@H]3CC[C@]12C
inhibition [2]: 18%

CC(C)CCC[C@@H](C)[C@H]1CC[C@H]2[C@@H]3CC[C@H]4C[C@@H](O/C(S)=N\c5cccc6ccccc56)CC[C@]4(C)[C@H]3CC[C@]12C
inhibition [2]: 19%

CC(C)CCC[C@@H](C)[C@H]1CC[C@H]2[C@H](CC(=O)O)[C@@H]([C@@]3(C)CC=CCC3=O)CC[C@]12C
IC50 [1]: 5.8 µM

CC(C)CCC[C@@H](C)[C@H]1CC[C@H]2[C@@H]3CC[C@H]4C[C@@H](OC(=S)SCC(=O)c5ccccc5)CC[C@]4(C)[C@H]3CC[C@]12C
IC50 [1]: > 100 µM

C=C(CCC(CC#N)OCC)[C@H]1CC[C@]2(C)[C@@H](C(C)CCCC(C)C)CC[C@H]2[C@@H]1CC(=O)O (some centres not stated)
IC50 [1]: 2.9 µM

CCOC(=O)CC(=O)CSC(=S)O[C@H]1CC[C@@]2(C)[C@@H](CC[C@@H]3[C@@H]2CC[C@]2(C)[C@@H]([C@H](C)CCCC(C)C)CC[C@@H]32)C1
IC50 [1]: > 100 µM

CC(C)CCC[C@@H](C)[C@H]1CC[C@H]2[C@@H]3CC[C@H]4C[C@@H](O/C(S)=N\c5ccccc5)CC[C@]4(C)[C@H]3CC[C@]12C
IC50 [1]: 2.1 µM

CC(C)CCC[C@@H](C)[C@H]1CC[C@H]2[C@@H]3CC[C@H]4C[C@@H](OC(=S)SCC(=O)O)CC[C@]4(C)[C@H]3CC[C@]12C
IC50 [1]: 0.9 µM

CC(C)CCC[C@@H](C)[C@H]1CC[C@H]2[C@H](CC(=O)O)[C@@H]([C@@]3(C)CCC=CC3=O)CC[C@]12C
IC50 [1]: 9.5 µM
